These results are taken from PubChem BioAssay.

Assay [1] is described as follows: inhibitors of TNFa-induced NFkB p65 translocation, primary screen, imaging, HUVEC, MLSMR starter and 10KST1 sets (AID 438;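 active = inhibition above 20% together with a positive visual image hit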;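 note: compound added about 3h40 before a 20 min TNFalpha stimulation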;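 for inhibition: signal is the nuclear over cytoplasmic p65 intensity ratio per well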). The settings on record: HUVEC TNFa-induced p65 nuclear translocation; cell count: measured here: nuclei count (cytotoxicity indicator), at 2.08 µM; inhibition: at 2 µM, stronger effect = higher value, 0% TNFa-plus-vehicle, 100% no-TNFa wells.
Assay [2] in a line: inhibitors of mutant huntingtin aggregation, primary screen, imaging, exon1htt(103Q)mCFP cells, high-content imaging (AID 483;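 active = visual image review flags a hit and inhibition of aggregation exceeds 20%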;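 note: compound exposure lasted 3 days before fixation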;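 for nuclei count: percent of the per-plate median nuclei count of sample wells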). The settings on record: exon1htt(103Q)mCFP cell line, aggregate imaging, at 2 µM; inhibition of aggregation: stronger effect = higher value; nuclei count: measured here: cell count, toxicity.
A short description of assay [3]: inhibitors of E-selectin induction by TNFa, primary screen, imaging, HUVEC, immunofluorescence, MLSMR starter and 10KST1 sets (AID 487;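 active = visually confirmed hit in the image check and inhibition above 20%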;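 for inhibition: signal is fraction of cell area covered by stained E-selectin grains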;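 for nuclei count: 100% = median nuclei count of all wells on the same plate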). The settings on record: HUVEC TNFalpha-induced E-selectin immunofluorescence imaging, at 2 µM; inhibition: stronger effect = higher value; nuclei count: measured here: cell number, toxicity.
For assay [4], the target named is Voltage-gated potassium channel subunit beta-2 (Rattus norvegicus) (UniProt P62483). The assay is described as follows: KvBeta enzyme negative modulators, primary screen, biochemical, NADPH fluorescence (AID 622;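 active = fluorescence slope higher than the sample average by over 3 SD, cut at about -0.22 in these data, passing the limit was not always enough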;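 note: slope of raw intensity against log time taken from 70 to 1610 s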). The conditions noted are these: recombinant KvBeta, 4-cyanobenzaldehyde reduction, at 10 µM, stronger effect = higher value.
Voltage-gated potassium channel subunit beta-2 (Rattus norvegicus), sequence (P62483 whole entry, looked up): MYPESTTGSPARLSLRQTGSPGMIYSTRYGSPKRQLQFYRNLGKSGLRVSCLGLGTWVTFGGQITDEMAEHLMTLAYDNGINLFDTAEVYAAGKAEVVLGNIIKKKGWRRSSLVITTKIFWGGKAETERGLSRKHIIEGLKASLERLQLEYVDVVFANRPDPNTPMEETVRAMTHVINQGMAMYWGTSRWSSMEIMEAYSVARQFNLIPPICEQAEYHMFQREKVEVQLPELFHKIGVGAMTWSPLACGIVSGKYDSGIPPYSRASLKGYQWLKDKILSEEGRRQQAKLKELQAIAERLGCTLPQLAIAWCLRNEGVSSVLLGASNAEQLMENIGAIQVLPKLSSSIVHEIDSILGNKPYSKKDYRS
For assay [5] the target is unchanged. Put plainly: KvBeta positive modulators, primary screen, biochemical, NADPH fluorescence (AID 623;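 active = NADPH fluorescence slope more negative than the mean of all samples by about 3 SD, 99.7% confidence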;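 note: fluorescence intensity change per second fitted from 20 to 320 s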). The settings on record: Recombinant KvBeta, NADPH fluorescence decrease slope, 10 min; at 10 µM; stronger effect = lower value.
The target of assay [6] is Muscarinic acetylcholine receptor M4 (Homo sapiens) (UniProt P08173). Put plainly: compounds altering M4/GIRK thallium flux, either direction, primary screen, M4 allosteric agonist project, cell-based, HEK293 M4/GIRK, BTC-AM (AID 625;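 active = fluorescence slope after compound addition differing from the mean of all tested samples at 99.7% confidence, mostly higher but some lower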;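 note: thallium influx through GIRK channels coupled to M4 in HEK293 cells with BTC-AM dye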). The settings on record: at 10 µM, actives lie on both sides. The method in brief: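 System: HEK293 cells with M4 receptor and GIRK channels | Incubation: Cells overnight at 37 °C, BTC-AM loading 1 h, reads 2 min total | Technique: Kinetic BTC-AM fluorescence sampled at 1 Hz, 10 s pre-addition baseline | Measure: Post-addition slope, 15–24 s, of baseline-normalized fluorescence | Control set: Carbachol positive, DMSO negative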
Muscarinic acetylcholine receptor M4 (Homo sapiens), sequence (P08173 whole entry, looked up): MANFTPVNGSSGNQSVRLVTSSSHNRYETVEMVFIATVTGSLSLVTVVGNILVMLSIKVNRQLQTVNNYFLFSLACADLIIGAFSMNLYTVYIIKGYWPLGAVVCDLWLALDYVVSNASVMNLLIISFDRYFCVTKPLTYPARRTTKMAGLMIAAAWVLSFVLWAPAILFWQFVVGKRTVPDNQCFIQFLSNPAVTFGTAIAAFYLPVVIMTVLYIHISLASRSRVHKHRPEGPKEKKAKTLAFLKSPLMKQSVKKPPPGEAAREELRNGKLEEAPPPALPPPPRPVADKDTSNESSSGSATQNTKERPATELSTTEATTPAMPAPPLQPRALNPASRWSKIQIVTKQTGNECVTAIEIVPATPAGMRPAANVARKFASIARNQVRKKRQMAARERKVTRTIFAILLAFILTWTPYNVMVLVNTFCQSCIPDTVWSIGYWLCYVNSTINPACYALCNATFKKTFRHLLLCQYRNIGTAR

Assay [7] is described as follows: inhibitors of Sendai virus-induced IRF3 signaling, primary screen, TLR/RLR signaling modifier project, cell-based, Sendai virus stimulus, luciferase, 10K MLSCN set (AID 602276;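 active = inhibition at or above 50% at 10 µM; inactive = inhibition below 50%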;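 note: firefly luciferase from ISG56 promoter only with Renilla not read in this screen; 0% = Sendai virus plus DMSO and 100% = medium plus DMSO without virus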). The settings on record: HEK293 RL24 IRF3 luciferase reporter, at 10 µM, stronger effect = higher value.
A short description of assay [8]: inhibitors of poly I:C-induced TLR3 signaling, primary screen, cell-based, poly I:C stimulus, luciferase, 10K MLSCN set (AID 602277). The conditions noted are these: HEK293-TLR3 RL24 IRF3 luciferase reporter, at 10 µM, stronger effect = higher value. (In a reporter assay the amount or activity of a reporter protein is the signal.)

The structures appear in SMILES notation. The source made the active and inactive calls.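 Rule for the calls, unless noted: active = inhibition of the reporter signal at or above 50%; inactive = inhibition below 50%.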

The term inhibition denotes the relative decrease from the control value, in per cent. As for `O=C(NCc1ccccn1)c1ccc2nc(-c3ccco3)c(-c3ccco3)nc2c1`, the cell count in assay [1] came to 626. For the same compound, the inhibition was -27.2% (inactive) in assay [1], -147% (inactive) in assay [3], 10.9% (inactive) in assay [7] and 3.28% (inactive) in assay [8]. Also, the inhibition of aggregation in assay [2] is -52.7% (inactive). The nuclei count in assay [2] is 82.3%; in assay [3], 103%. For the same compound, the values for the fluorescence slope in assay [4] and in assay [6] were -0.504 (inactive) and 0.00242 (inactive), respectively. Also, the NADPH fluorescence slope in assay [5] is -2.5e-05 (inactive).
As for `COc1ccccc1-c1c(C)nn2c(C)c(C(C)=O)cnc12`, the cell count in assay [1] is 768. For the same compound, the inhibition in assay [1] is -0.8% (inactive); in assay [3], 96.7% (active); in assay [7] it was 17.1% (inactive); in assay [8] it was 14.2% (inactive). Besides, the inhibition of aggregation in assay [2] is 13.5% (inactive). Further, the nuclei count in assay [2] is 97%; in assay [3], 81.4%. For the same compound, the fluorescence slope in assay [4] was -0.611 (inactive); in assay [6] it was 0.00778 (inactive). In assay [5], the NADPH fluorescence slope is -3.6e-05 (inactive).
On to `O=c1[nH]c2cccnc2n1Cc1ccco1`, for which the cell count in assay [1] came out at 325. Further, the inhibition in assay [1] was -4.2% (inactive); in assay [3] it was -5.2% (inactive); in assay [7], 7.81% (inactive); in assay [8], 6.25% (inactive). In addition, the inhibition of aggregation in assay [2] is -15% (inactive). The nuclei count in assay [2] was 114%; in assay [3], 119%. In addition, the fluorescence slope was -0.323 (inactive) in assay [4] and 0.0064 (inactive) in assay [6]. The NADPH fluorescence slope in assay [5] was -4.8e-05 (inactive).
In the case of `CN(c1ccccc1)C(c1ccc(F)cc1)c1nnnn1CC1CCCO1` (centres undefined), the cell count in assay [1] came to 762. Also, the inhibition in assay [1] was -2.9% (inactive); in assay [3], -61.8% (inactive); in assay [7], 16% (inactive); in assay [8] it was 42.3% (inactive). Besides, the inhibition of aggregation in assay [2] is -1.8% (inactive). In addition, the nuclei count in assay [2] amounted to 100%; in assay [3], 132%. Moreover, the fluorescence slope in assay [4] is -0.288 (inactive); in assay [6] it was 0.00686 (inactive). Further, in assay [5], the NADPH fluorescence slope is -1.6e-05 (inactive).
For `COc1nc2ccc(C)cc2cc1-c1noc(-c2cccnc2)n1`, the cell count in assay [1] is 243. The inhibition is -0.9% (inactive) in assay [1], -71.7% (inactive) in assay [3], 6.17% (inactive) in assay [7] and -7.44% (inactive) in assay [8]. The inhibition of aggregation in assay [2] was 3.8% (inactive). In addition, the nuclei count in assay [2] stood at 62.9%; in assay [3], 109%. Moreover, the fluorescence slope was -0.456 (inactive) in assay [4] and 0.0055 (inactive) in assay [6]. In addition, the NADPH fluorescence slope in assay [5] is 3.8e-06 (inactive).
As to `CC1=CC=CC2=NC(=O)CC(C)(C(=O)N(CC(=O)NC(C)C)C3CCCC3)N12` (centres undefined), in assay [1], the cell count amounted to 668. For the same compound, the inhibition was -4.9% (inactive) in assay [1], 71.9% (active) in assay [3], 4.96% (inactive) in assay [7] and 6.2% (inactive) in assay [8]. Moreover, the inhibition of aggregation in assay [2] was -31.9% (inactive). The nuclei count in assay [2] amounted to 107%; in assay [3], 102%. Further, the fluorescence slope in assay [4] was -0.405 (inactive); in assay [6], 0.00619 (inactive). Further, the NADPH fluorescence slope in assay [5] was 6.3e-05 (inactive).
Take `COc1ccccc1CNS(=O)(=O)c1cccc(S(=O)(=O)N2CCOCC2)c1`: the cell count in assay [1] stood at 676. Also, the inhibition in assay [1] is 25.1% (inactive); in assay [3] it was 19.5% (inactive); in assay [7], 10.7% (inactive); in assay [8] it was 19.2% (inactive). For the same compound, the inhibition of aggregation in assay [2] was 7.8% (inactive). Also, the nuclei count came out at 116% in assay [2] and 117% in assay [3]. Further, the fluorescence slope in assay [4] was -0.401 (inactive); in assay [6], 0.00588 (inactive). Besides, the NADPH fluorescence slope in assay [5] is 2.6e-05 (inactive).
`COC(=O)CN(c1ccc2c(c1)OCO2)S(C)(=O)=O`: the cell count in assay [1] was determined as 356. Also, the inhibition in assay [1] is -0.3% (inactive); in assay [3], 62.9% (inactive); in assay [7], 8.14% (inactive); in assay [8], 8.67% (inactive). In assay [2], the inhibition of aggregation is 17.1% (inactive). In addition, the nuclei count in assay [2] came to 81.1%; in assay [3], 49.1%. The fluorescence slope in assay [4] was -0.482 (inactive); in assay [6], 0.00639 (inactive). Besides, in assay [5], the NADPH fluorescence slope is -2.7e-06 (inactive).
Take `O=C(Nc1ccc(F)cc1)c1cccc2c1C(=O)N(Cc1ccccn1)C2`: the cell count in assay [1] was found to be 811. Further, the inhibition was 2.1% (inactive) in assay [1], -108% (inactive) in assay [3], 0.0917% (inactive) in assay [7] and -22.2% (inactive) in assay [8]. In addition, in assay [2], the inhibition of aggregation was 4.1% (inactive). The nuclei count in assay [2] is 98.1%; in assay [3] it was 126%. Moreover, the fluorescence slope is -0.576 (inactive) in assay [4] and 0.00591 (inactive) in assay [6]. Also, the NADPH fluorescence slope in assay [5] is -3e-05 (inactive).
As for `Cn1c(NCc2cccc(Br)c2)nc2ccccc21`, the cell count in assay [1] was 337. Besides, the inhibition in assay [1] was -4.7% (inactive); in assay [3] it was -6.9% (inactive); in assay [7], 8.28% (inactive); in assay [8], 14.2% (inactive). The inhibition of aggregation in assay [2] is 3% (inactive). Besides, the nuclei count in assay [2] was determined as 103%; in assay [3] it was 139%. For the same compound, the fluorescence slope was -0.528 (inactive) in assay [4] and 0.00491 (inactive) in assay [6]. In addition, the NADPH fluorescence slope in assay [5] is -2.6e-05 (inactive).
Consider `CCn1c(=O)cc(SCC(=O)Nc2cccnc2)c2ccccc21`, for which, in assay [1], the cell count was 369. The inhibition was -8.6% (inactive) in assay [1], -15.9% (inactive) in assay [3], 2.11% (inactive) in assay [7] and -5.54% (inactive) in assay [8]. The inhibition of aggregation in assay [2] was 4.3% (inactive). Also, the nuclei count worked out at 101% in assay [2] and 116% in assay [3]. Besides, the fluorescence slope in assay [4] was -0.463 (inactive); in assay [6], 0.00646 (inactive). Moreover, the NADPH fluorescence slope in assay [5] is 2.2e-05 (inactive).
For the compound `COc1cc(OC)cc(-c2nc3nc(C)c(CCC(=O)O)c(C)n3n2)c1`, the cell count in assay [1] was 681. Also, the inhibition in assay [1] was -14.6% (inactive); in assay [3], 46.5% (inactive); in assay [7], 21.9% (inactive); in assay [8] it was 28.4% (inactive). Besides, the inhibition of aggregation in assay [2] is 0.2% (inactive). Besides, the nuclei count in assay [2] worked out at 111%; in assay [3], 97.4%. Also, the fluorescence slope in assay [4] was -0.522 (inactive); in assay [6], 0.00535 (inactive). The NADPH fluorescence slope in assay [5] is -3.8e-05 (inactive).
Take `O=C(N1CCCCCC1)N1CCN(S(=O)(=O)N2CCCCC2)CC1`: the cell count in assay [1] was 323. Also, the inhibition in assay [1] is -2.2% (inactive); in assay [3] it was -33.5% (inactive); in assay [7], 24% (inactive); in assay [8] it was 12.9% (inactive). Besides, in assay [2], the inhibition of aggregation is 9.2% (inactive). Moreover, the results for the nuclei count in assay [2] and in assay [3] were 106% and 126%, respectively. The fluorescence slope was -0.579 (inactive) in assay [4] and 0.00553 (inactive) in assay [6]. For the same compound, the NADPH fluorescence slope in assay [5] is -4.8e-05 (inactive).
Consider `CC1(C)CC(=O)C2=C(C1)N(Cc1ccco1)C(=O)C2(NC(=O)C1CCCCC1)C(F)(F)F` (centres undefined), for which, in assay [1], the cell count turned out to be 670. Further, the inhibition in assay [1] was -2.6% (inactive); in assay [3], -51% (inactive); in assay [7], 16.7% (inactive); in assay [8] it was 21.1% (inactive). Besides, the inhibition of aggregation in assay [2] is 9.8% (inactive). The nuclei count in assay [2] was 111%; in assay [3], 116%. For the same compound, the results for the fluorescence slope in assay [4] and in assay [6] were -0.453 (inactive) and 0.00581 (inactive), respectively. In assay [5], the NADPH fluorescence slope is -6.1e-05 (inactive).
